Assay results reported in ChEMBL document CHEMBL2375244 (J Med Chem, 2013).

Columns and labels:
[1] = Cytotoxicity against mouse GC-2 cells after 72 hrs by MTT assay; type: functional, cell-based; settings: GC-2, 72 h
Outline: (§1)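 Cells kept in RPMI or DMEM with 10% FBS at 37 °C, 5% CO₂ and allowed to attach overnight; 72 h with increasing inhibitor concentrations; then 1 mg/mL MTT for 3 h, DMSO solubilisation, OD read at 540 nm. Testis lines had culture conditions adapted to them. Dose-response in triplicate, 9 concentrations between 0.02 and 100 μM, averaged.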

[2] = Cytotoxicity against mouse GC-1 cells after 72 hrs by MTT assay; type: functional, cell-based; settings: GC-1, 72 h; outline: as §1
[3] = test system: MDA-MB-468; assay: Cytotoxicity against human MDA-MB-468 cells after 72 hrs by MTT assay; type: functional, cell-based; settings: MDA-MB-468, 72 h; outline: as §1
[4] = target: T1, CDK2/Cyclin A2 (Homo sapiens, UniProt P24941); assay: Inhibition of human CDK2/Cyclin A2 using PKTPKKAKKL as substrate by fluorescence assay; type: protein-complex assay
[5] = target: T1, CDK2/Cyclin A2; assay: Inhibition of human CDK2/Cyclin A2 using PKTPKKAKKL as substrate by P33-radiolabeled assay; type: protein-complex assay
Outline: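 Radiometric (P33) kinase assay run by a contract lab on CDK–cyclin complexes. Inhibitor tested in duplicate at 0.05 nM to 1000 nM with ATP at 10 μM. […] For the in-house assays, IC50 was obtained by Hill-equation fitting.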

[6] = Cytotoxicity against mouse TM4 cells after 72 hrs by MTT assay; type: functional, cell-based; settings: TM4, 72 h; outline: as §1
[7] = Cytotoxicity against human MDA-MB-436 cells after 72 hrs by resazurin/resorufin-based fluorescence assay; type: functional, cell-based; settings: MDA-MB-436, 72 h
[8] = test system: NCI-H929; assay: Induction of apoptosis in human NCI-H929 cells assessed as increase in cleaved caspase-3 level at 0.005 uM after 24 hrs by FACS flow cytometric analysis relative to control; type: functional
Outline: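 Active caspase-3 was detected with a FITC-labelled monoclonal antibody by flow cytometry, and the percentage of cells with raised cleaved caspase-3 is reported. Triplicate experiments.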

[9] = test system: MDA-MB-231; assay: Cytotoxicity against human MDA-MB-231 cells after 72 hrs by resazurin/resorufin-based fluorescence assay; type: functional, cell-based; settings: MDA-MB-231, 72 h
[10] = test system: SK-BR-3; assay: Cytotoxicity against human SK-BR-3 cells after 72 hrs by resazurin/resorufin-based fluorescence assay; type: functional, cell-based; settings: SK-BR-3, 72 h
Outline: (§2)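 CellTiter-Blue viability: 1200 cells per well seeded, incubated overnight at 37 °C, 5% CO₂; drugs serially diluted 2:3 in medium, four replicate wells per concentration plus four diluent-only control wells; 72 h exposure; resazurin reduction to resorufin read by fluorescence (579 nm ex/584 nm em). IC50 is the average of three data sets, each using nine concentrations between 0.004 μM and 12.5 μM.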

[11] = test system: A673; assay: Induction of apoptosis in human A673 cells assessed as caspase-3 activation at 0.05 uM to 5 uM after 24 hrs by luminescence assay relative to control; type: functional
Outline: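 Caspase-3/7 activation measured with a Caspase-Glo 3/7 luminescent assay. Cells were plated as for the high-throughput viability assay and exposed for 24 h to serial dilutions. EC50 was obtained from the dose-response.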

[12] = test system: BT-549; assay: Cytotoxicity against human BT549 cells after 72 hrs by resazurin/resorufin-based fluorescence assay; type: functional, cell-based; settings: BT-549, 72 h; outline: as §2

SMILES	IC50 [1]	IC50 [2]	IC50 [3]	IC50 [4]	IC50 [5]	IC50 [6]	IC50 [7]	Activity [8]	IC50 [9]	IC50 [10]	Activity [11]	IC50 [12]
Nc1nc(Nc2ccc(S(N)(=O)=O)cc2)sc1C(=O)c1cccnc1	> 30000 nM	20000 nM	2800 nM	20 nM	0.9 nM	13000 nM	–	–	–	–	–	–
CCc1cnn2c(NCc3ccc[n+]([O-])c3)cc(N3CCCC[C@H]3CCO)nc12 [DINACICLIB]	–	–	–	–	–	–	< 5 nM	63%	< 5 nM	< 5 nM	280%	> 10000 nM
